Converted amounts (≈) assume the structure as drawn. The source made the active and inactive calls. The rule behind the calls is not given here.
Tests used:
[1] = tested on: Mycobacterium tuberculosis H37Rv; test: Inhibition of PKS13 in Mycobacterium tuberculosis H37Rv assessed as reduction in bacterial growth after […] by MABA
Vero = test: Cytotoxicity against African green monkey Vero cells after 72 hrs by MABA; format: cell-based; conditions: Chlorocebus sabaeus
[2] = tested on: Mycobacterium tuberculosis; test: Antitubercular activity against Mycobacterium tuberculosis H37Rv infected in Balb/C mouse assessed as reduction in bacterial growth in mouse serum at 100 mg/kg, po administered via gavage after 30 to 120 mins by MABA; format: functional, organism-based
Outline: (§1)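 Oral serum inhibition titration. Six-week female BALB/c mice (20 g) gavaged with 100 mg/kg compound suspended in 0.5% carboxymethylcellulose. Isoniazid 10 mg/kg was the positive control and vehicle alone the negative control. Cardiac blood taken at 30, 60 and 120 min and serum separated. Serum two-fold serially diluted with 10^4 CFU M. tuberculosis H37Rv, incubated 7 days, read by MABA.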

[3] = Selectivity index, ratio of IC50 for African green monkey Vero cells to MIC=<90 for Mycobacterium tuberculosis H37Rv; format: toxicity; conditions: read-out: Selectivity Index
Outline: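 Vero (African green monkey kidney) cytotoxicity IC50 by MABA, divided by the MABA MIC against M. tuberculosis H37Rv to give SI = IC50/MIC.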

[4] = tested on: Mycobacterium tuberculosis; test: Antitubercular activity against Mycobacterium tuberculosis by microdilution method; format: functional
Outline: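 Whole-cell MIC against M. tuberculosis strain H37Rv, measured by the microplate Alamar Blue assay (MABA) following a previously reported procedure; MIC values given in […].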

HEK293 = test: Cytotoxicity against human HEK293 cells after 48 hrs by CellTiter96 AQueous one solution assay; format: cell-based; conditions: HEK293, 48 h
Outline: (§2)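 Human cell cytotoxicity. QSG-7701 and HEK293 grown in DMEM; MRC-5 and HFL-1 grown in DMEM/F12. Both media carried 10% FBS with penicillin/streptomycin, 37°C, 5% CO2. Cells seeded at 5,000/well, incubated overnight, then exposed to compound for 48 h. CellTiter 96 AQueous One added for 1 h, absorbance read at 490 nm. IC50 is the mean of three independent experiments.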

[5] = tested on: Mycobacterium tuberculosis; test: Antitubercular activity against Mycobacterium tuberculosis H37Rv infected in Balb/C mouse assessed as reduction in bacterial growth in mouse serum at 100 mg/kg, po administered via gavage after 30 mins dose by MABA; format: functional, organism-based; outline: as §1
[6] = Selectivity index, ratio of IC50 for human HFL1 cells to MIC=<90 for Mycobacterium tuberculosis H37Rv; format: toxicity; conditions: read-out: Selectivity Index
[7] = Selectivity index, ratio of IC50 for human MRC5 cells to MIC=<90 for Mycobacterium tuberculosis H37Rv; format: toxicity; conditions: read-out: Selectivity Index
[8] = Metabolic stability in human liver microsomes assessed as parent compound remaining at 10 uM after 60 mins in presence of NADPH; format: ADME, microsome; conditions: read-out: Stability
[9] = Cytotoxicity against human QSG7701 cells after 48 hrs by CellTiter96 AQueous one solution assay; format: cell-based; conditions: QSG7701, 48 h; outline: as §2
[10] = Selectivity index, ratio of IC50 for human QSG7701 cells to MIC=<90 for Mycobacterium tuberculosis H37Rv; format: toxicity; conditions: read-out: Selectivity Index
[11] = Selectivity index, ratio of IC50 for human HEK293 cells to MIC=<90 for Mycobacterium tuberculosis H37Rv; format: toxicity; conditions: read-out: Selectivity Index
HFL1 = test: Cytotoxicity against HFL1 cells after 48 hrs by CellTiter96 AQueous one solution assay; format: cell-based; conditions: Homo sapiens, HFL1, 48 h; outline: as §2
MRC5 = test: Cytotoxicity against human MRC5 cells after 48 hrs by CellTiter96 AQueous one solution assay; format: cell-based; conditions: MRC5, 48 h; outline: as §2

Structure (SMILES) | MIC=<90 [1] | also measured
CCOC(=O)c1c(-c2ccccc2)oc2ccc(O)c(CN3CCOCC3)c12 | > 64 µg/mL | –
CCOC(=O)c1c(-c2ccccc2)oc2ccc(O)c(CN3CCC(C)CC3)c12 | 2.5 µM | IC50 (Vero): 16 µg/mL (≈ 40.7 µM); Activity [2]: inactive; selectivity ratio [3]: 16
CCOC(=O)c1c(-c2ccccc2)oc2ccc(O)c(CN3CCCCC3)c12 | 2 µg/mL | –
COc1ccc2c(c1)oc(=O)c1c2oc2ccc3c(c21)CN(CC1CC1)CO3 | 2 µg/mL | –
CCOC(=O)c1c(-c2ccc(OC)cc2)oc2ccc(O)c(CN3CCCCC3)c12 | 16 µg/mL | –
CCOC(=O)c1c(-c2ccc(OC)cc2OC)oc2ccc(O)c(CN3CCCCC3)c12 | 16 µg/mL | –
O=c1oc2ccc(Cl)cc2c2oc3ccc4c(c3c12)CN(CC1CC1)CO4 | 16 µg/mL | –
CCOC(=O)c1c(-c2ccccc2)oc2ccc(O)c(CN3CCN(C)CC3)c12 | > 64 µg/mL | –
CCOC(=O)c1c(-c2ccccc2)oc2ccc(O)c(CN3CCC(CO)CC3)c12 | 16 µg/mL | –
CCOC(=O)c1c(-c2ccccc2)oc2ccc(O)cc12 | > 64 µg/mL | –
Cc1cc2oc(=O)c3c(oc4ccc5c(c43)CN(CC3CC3)CO5)c2cc1C | 8 µg/mL | –
O=c1oc2ccccc2c2oc3ccc4c(c3c12)CN(CC1CC1)CO4 | 2 µg/mL | –
O=c1oc2ccccc2c2oc3ccc4c(c3c12)CN(C1CCCCC1)CO4 | 16 µg/mL | –
CCCN(CCC)Cc1c(O)ccc2oc(-c3ccccc3)c(C(=O)OCC)c12 | 8 µg/mL | –
CCOC(=O)c1c(-c2ccccc2)oc2ccc3c(c12)CN(CCC(C)C)CO3 | 4 µg/mL | –
O=C(NC1CC1)c1c(-c2ccccc2)oc2ccc(O)c(CN3CCCCC3)c12 | 8 µg/mL | –
CCOC(=O)c1c(-c2ccc(OC)cc2)oc2ccc3c(c12)CN(CC1CC1)CO3 | 2 µg/mL | –
O=c1oc2cc(F)ccc2c2oc3ccc(O)c(CN4CCCCC4)c3c12 | 1 µg/mL | IC50 (Vero): 8 µg/mL (≈ 21.8 µM); selectivity ratio [3]: 8
CCOC(=O)c1c(-c2ccccc2)oc2ccc3c(c12)CN(C1CCCC1)CO3 | 2 µg/mL | –
O=c1oc2ccc(Br)cc2c2oc3ccc4c(c3c12)CN(CC1CC1)CO4 | 8 µg/mL | –
CCOC(=O)c1c(-c2ccccc2)oc2ccc3c(c12)CN(C1CC1)CO3 | 16 µg/mL | –
O=c1oc2ccc(F)cc2c2oc3ccc4c(c3c12)CN(CC1CC1)CO4 | 16 µg/mL | –
CCOC(=O)c1c(-c2ccc(F)cc2OC)oc2ccc(O)c(CN3CCCCC3)c12 | 8 µg/mL | –
Cc1ccc2oc(=O)c3c(oc4ccc(O)c(CN5CCCCC5)c43)c2c1 | 0.5 µg/mL | IC50 (Vero): 8 µg/mL (≈ 22 µM); selectivity ratio [3]: 16
CCOC(=O)c1c(NC(=O)c2c(F)c(F)c(F)c(F)c2F)sc(C(N)=O)c1C | – | MIC [4]: 0.5 µM (≈ 0.211 µg/mL)

Structure (SMILES) | MIC=<90 [1] | also measured
O=C(Nc1ccccc1)c1c(-c2ccccc2)oc2ccc(O)c(CN3CCCCC3)c12 | 8 µg/mL | –
Cc1ccc2oc(=O)c3c(oc4ccc5c(c43)CN(CC3CC3)CO5)c2c1 | 4 µg/mL | –
CCOC(=O)c1c(-c2ccc(Br)cc2OC)oc2ccc(O)c(CN3CCCCC3)c12 | > 64 µg/mL | –
CCOC(=O)c1c(-c2ccccc2)oc2ccc(O)c(CN3CCCC3)c12 | 2 µg/mL | –
CCOC(=O)c1c(-c2cc(C)ccc2OC)oc2ccc3c(c12)CN(CC1CC1)CO3 | 8 µg/mL | –
O=C(O)c1c(-c2ccccc2)oc2ccc(O)c(CN3CCCCC3)c12 | > 64 µg/mL | –
O=c1oc2ccccc2c2oc3ccc(O)c(CN4CCCCC4)c3c12 | 0.125 to 0.25 µg/mL | IC50 (Vero): 4 µg/mL (≈ 11.4 µM); IC50 (HEK293): > 50 µg/mL; Activity [2]: Active; selectivity ratio [3]: 16 to 32; Activity [5]: Active; selectivity ratio [6]: > 100; selectivity ratio [7]: > 100; remaining at 1 h, 10 µM [8]: 14.5%; IC50 [9]: > 50 µg/mL; selectivity ratio [10]: > 100; selectivity ratio [11]: > 100; IC50 (HFL1): > 50 µg/mL; IC50 (MRC5): > 50 µg/mL
COC(=O)c1c(NC(=O)c2c(F)c(F)c(F)c(F)c2F)sc2c1CCCCC2 | – | MIC [4]: 1 µM (≈ 0.419 µg/mL)
CCOC(=O)c1c(-c2ccccc2)oc2ccc(OC)c(CN3CCCCC3)c12 | 16 µg/mL | –
CCOC(=O)c1c(-c2ccc(F)cc2)oc2ccc(O)c(CN3CCCCC3)c12 | 0.5 µg/mL | IC50 (Vero): 16 µg/mL (≈ 40.3 µM); Activity [2]: inactive; selectivity ratio [3]: 32
CCOC(=O)c1c(-c2ccccc2)oc2ccc3c(c12)CN(CC1CC1)CO3 | 1 µg/mL | IC50 (Vero): 8 µg/mL (≈ 21.2 µM); selectivity ratio [3]: 8
COc1ccc2c(c1)oc(=O)c1c2oc2ccc(O)c(CN3CCCCC3)c21 | 0.25 µg/mL | IC50 (Vero): 4 µg/mL (≈ 10.5 µM); IC50 (HEK293): > 50 µg/mL; Activity [2]: Active; selectivity ratio [3]: 16; selectivity ratio [6]: > 100; selectivity ratio [7]: > 100; remaining at 1 h, 10 µM [8]: 45.5%; IC50 [9]: 38.8 µg/mL (≈ 102 µM); selectivity ratio [10]: > 100; selectivity ratio [11]: > 100; IC50 (HFL1): 50.2 µg/mL (≈ 132 µM); IC50 (MRC5): > 50 µg/mL
CCOC(=O)c1c(-c2ccc(C)cc2)oc2ccc3c(c12)CN(CC1CC1)CO3 | 4 µg/mL | –
COc1ccc2oc(=O)c3c(oc4ccc(O)c(CN5CCCCC5)c43)c2c1 | 4 µg/mL | –
O=c1oc2ccccc2c2oc3ccc(O)cc3c12 | > 64 µg/mL | –
O=C(NC12CC3CC(CC(C3)C1)C2)c1c(-c2ccccc2)oc2ccc(O)c(CN3CCCCC3)c12 | > 64 µg/mL | –
O=c1oc2cc(Cl)c(Cl)cc2c2oc3ccc4c(c3c12)CN(CC1CC1)CO4 | > 64 µg/mL | –
CCOC(=O)c1c(-c2cc(C)c(C)cc2OC)oc2ccc(O)c(CN3CCCCC3)c12 | 4 µg/mL | –
O=c1oc2cc(Br)ccc2c2oc3ccc(O)c(CN4CCCCC4)c3c12 | 1 µg/mL | IC50 (Vero): 8 µg/mL (≈ 18.7 µM); selectivity ratio [3]: 8
CCNC(=O)c1c(-c2ccccc2)oc2ccc(O)c(CN3CCCCC3)c12 | 4 µg/mL | –
CCOC(=O)c1c(-c2ccc(C(F)(F)F)cc2)oc2ccc(O)c(CN3CCCCC3)c12 | 8 µg/mL | –
COc1ccc2oc(=O)c3c(oc4ccc5c(c43)CN(CC3CC3)CO5)c2c1 | 16 µg/mL | –
O=C(NCc1ccccc1)c1c(-c2ccccc2)oc2ccc(O)c(CN3CCCCC3)c12 | 16 µg/mL | –
O=c1oc2ccccc2c2oc3ccc4c(c3c12)CN(C1CCCC1)CO4 | 0.5 µg/mL | IC50 (Vero): 0.5 µg/mL (≈ 1.38 µM); selectivity ratio [3]: 1

Source: ChEMBL document CHEMBL4052825, “Identification of Novel Coumestan Derivatives as Polyketide Synthase 13 Inhibitors against Mycobacterium tuberculosis” (J Med Chem, 2018)
